Test results as given in article PMC9306620 (Clinical Pharmacology in Drug Development, 2022).
Several values for one entry are separate records, joined by “and”; a condition that tells them apart may be missing. Equal entries are not always repeated. Where two headings read alike, the source gives them in different places.

Experiments:
[1] = format: in vivo, healthy participants; details: 200 mg, moderate-fat meal; for AUC(0-t) / AUC(0-inf) / Cmax: human, plasma, oral, geometric LS mean, part 1, analysis of variance, n = 18; for AUC(0-t): AUC0-t; for AUC(0-inf): AUC0-∞
In short: (§1)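 Randomized, open-label, single-dose crossover in healthy adults aged 18–55, with periods separated by a ≥7-day washout. Each oral 200 mg dose was given as two 100-mg units. Plasma was sampled 40 min predose and 1–96 h postdose and assayed by UHPLC-MS/MS. Noncompartmental parameters used actual sampling times. ln-AUC0-t, AUC0-∞ and Cmax were analysed by linear mixed-effects model (treatment, period, sequence fixed; participant random) with 90% CIs.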

[2] = test system: uridine diphosphate glucuronosyltransferase 1A1; details: in vitro; cited from earlier work
[3] = drug interaction studies; cited from earlier work
[4] = Part 2: food effect on plasma pharmacokinetics of the tablet formulation; format: in vivo, healthy participants; details: for AUC(0-t) / AUC(0-inf) / Cmax: human, plasma, oral, 200 mg, geometric LS mean, part 2, analysis of variance; for AUC(0-t): AUC0-t; for AUC(0-inf): AUC0-∞
In short: as §1

[5] = test system: HIV-1; details: 200-mg dose, treatment-naive adults with HIV-1, phase IIa; cited from earlier work
[6] = cited from earlier work
[7] = Part 2: safety and tolerability; format: in vivo, healthy participants; details: for Adverse events: abdominal distention (drug related) / Adverse events: anxiety / Adverse events: any event / Adverse events: diarrhea (drug related) / Adverse events: dysmenorrhea / Adverse events: eye irritation / Adverse events: rash maculopapular (drug related, led to withdrawal): part 2, tablet 200 mg
In short: (§2)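 Safety followed a single oral 200 mg dose given as two 100-mg capsules or tablets. Adverse events, clinical laboratory tests, vital signs, 12-lead ECG and physical examination were monitored. The safety population was all participants receiving ≥1 dose, summarized descriptively by treatment. AEs occurring later than last treatment + 5 days were not counted. The investigator assessed each AE for drug relatedness.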

[8] = Part 1: safety and tolerability; format: in vivo, healthy participants; details: N = 18
In short: as §2

[9] = test system: HIV-1 subtypes; details: in vitro; cited from earlier work
[10] = test system: organic anion-transporting polypeptide 1B3; details: in vitro; cited from earlier work
[11] = tablet 200 mg, high fat, n = 21
[12] = tablet 200 mg, moderate fat, n = 20
[13] = tablet 200 mg, high fat vs fasted, part 2
[14] = tablet 200 mg, moderate fat vs fasted, part 2

AUC(0-t) ([1]; capsule): 33700 ng·h/mL
AUC(0-t) ([1]; tablet): 33800 ng·h/mL
AUC(0-inf) ([1]; capsule): 36900 ng·h/mL
AUC(0-inf) ([1]; tablet): 36900 ng·h/mL
Cmax ([1]; capsule): 1200 ng/mL
Cmax ([1]; tablet): 1310 ng/mL
AUC0-t, geometric LS mean ratio ([1]; tablet vs capsule, part 1): 1.00
AUC0-∞, geometric LS mean ratio ([1]; tablet vs capsule, part 1): 0.998
Cmax, geometric LS mean ratio ([1]; tablet vs capsule, part 1): 1.09
AUC(0-t) ([4]; tablet 200 mg, fasted, n = 13): 12200 ng·h/mL
AUC(0-t) [4, 11]: 34100 ng·h/mL
AUC(0-t) [4, 12]: 38500 ng·h/mL
AUC(0-inf) ([4]; tablet 200 mg, fasted, n = 10): 14200 ng·h/mL
AUC(0-inf) [4, 11]: 36900 ng·h/mL
AUC(0-inf) [4, 12]: 41600 ng·h/mL
Cmax ([4]; tablet 200 mg, fasted, n = 13): 351 ng/mL
Cmax [4, 11]: 1080 ng/mL
Cmax [4, 12]: 1440 ng/mL
AUC0-t, geometric LS mean ratio compared with fasted conditions [4, 13]: 2.79
AUC0-∞, geometric LS mean ratio compared with fasted conditions [4, 13]: 2.59
Cmax, geometric LS mean ratio compared with fasted conditions [4, 13]: 3.08
mean Cmax, fold higher than under fasted conditions ([4]; tablet 200 mg, high-fat conditions, part 2): ~3 fold
AUC0-t, geometric LS mean ratio compared with fasted conditions [4, 14]: 3.15
AUC0-∞, geometric LS mean ratio compared with fasted conditions [4, 14]: 2.93
Cmax, geometric LS mean ratio compared with fasted conditions [4, 14]: 4.10
mean estimate for CL/F, lower than under fasted conditions ([4]; tablet 200 mg, moderate- or high-fat conditions, part 2): > 60%
mean Cmax, fold higher than under fasted conditions ([4]; tablet 200 mg, moderate-fat conditions, part 2): ≈ 4 fold
t1/2, arithmetic mean (SD) ([4]; tablet, single dose 200 mg, fasted conditions, part 2, n = 10): 25.9 (3.33) hour
t1/2, arithmetic mean (SD) ([4]; tablet, single dose 200 mg, high-fat conditions, part 2, N = 21): 25.1 (4.18) hour
t1/2, geometric mean (%CVb) ([4]; tablet, single dose 200 mg, moderate-fat conditions, part 2, N = 20): 24.9 (18.0) hour
SMILES: C=C(C)[C@@H]1CC[C@]2(NCCN3CCS(=O)(=O)CC3)CC[C@]3(C)[C@H](CC[C@@H]4[C@@]5(C)CC=C(C6=CC[C@@](CF)(C(=O)O)CC6)C(C)(C)[C@@H]5CC[C@]43C)[C@@H]12 [GSK3640254]
inhibition of uridine diphosphate glucuronosyltransferase 1A1 [2]: inhibitor
effect on the pharmacokinetics of combined oral contraceptives [3]: no meaningful effect
effect on the pharmacokinetics of dolutegravir [3]: no meaningful effect
effect on the pharmacokinetics of tenofovir alafenamide [3]: no meaningful effect
reduction in plasma HIV-1 RNA [5]: approximately 2 log10
estimated half-life ([6]; 200-mg dose, healthy participants): approximately 22.6 hours
tolerability ([6]; phase I studies in healthy participants, headache most common AE): generally well tolerated
Adverse events: abdominal distention (drug related) ([7]; fasted, N = 19): 0 n (%)
Adverse events: anxiety ([7]; fasted, N = 19): 0 n (%)
Adverse events: any event ([7]; fasted, N = 19): 0 n (%)
Adverse events: diarrhea (drug related) ([7]; fasted, N = 19): 0 n (%)
Adverse events: dysmenorrhea ([7]; fasted, N = 19): 0 n (%)
Adverse events: eye irritation ([7]; fasted, N = 19): 0 n (%)
Adverse events: rash maculopapular (drug related, led to withdrawal) ([7]; fasted, N = 19): 0 n (%)
Adverse events: abdominal distention (drug related) ([7]; high fat, N = 21): 1 (5) n (%)
Adverse events: anxiety ([7]; high fat, N = 21): 1 (5) n (%)
Adverse events: any event ([7]; high fat, N = 21): 5 (24%) n (%) and 5 (24) n (%)
Adverse events: diarrhea (drug related) ([7]; high fat, N = 21): 2 n (%) and 2 (10) n (%)
Adverse events: dysmenorrhea ([7]; high fat, N = 21): 1 (5) n (%)
Adverse events: eye irritation ([7]; high fat, N = 21): 0 n (%)
Adverse events: rash maculopapular (drug related, led to withdrawal) ([7]; high fat, N = 21): 1 (5) n (%)
Adverse events: abdominal distention (drug related) ([7]; moderate fat, N = 20): 0 n (%)
Adverse events: anxiety ([7]; moderate fat, N = 20): 0 n (%)
Adverse events: any event ([7]; moderate fat, N = 20): 0 n (%)
Adverse events: diarrhea (drug related) ([7]; moderate fat, N = 20): 0 n (%)
Adverse events: dysmenorrhea ([7]; moderate fat, N = 20): 0 n (%)
Adverse events: eye irritation ([7]; moderate fat, N = 20): 0 n (%)
Adverse events: rash maculopapular (drug related, led to withdrawal) ([7]; moderate fat, N = 20): 0 n (%)
participants reporting AEs considered related to the study treatment ([7]; part 2, tablets 200 mg, high-fat conditions): 10%
highest incidence of adverse events ([7]; tablet 200 mg, high-fat conditions): 24%
Adverse events: abdominal distention (drug related) ([8]; part 1, capsule 200 mg): 0 n (%)
Adverse events: anxiety ([8]; part 1, capsule 200 mg): 0 n (%)
Adverse events: diarrhea (drug related) ([8]; part 1, capsule 200 mg): 0 n (%)
Adverse events: dysmenorrhea ([8]; part 1, capsule 200 mg): 0 n (%)
Adverse events: eye irritation ([8]; part 1, capsule 200 mg): 0 n (%)
Adverse events: rash maculopapular (drug related, led to withdrawal) ([8]; part 1, capsule 200 mg): 0 n (%)
Adverse events: abdominal distention (drug related) ([8]; part 1, tablet 200 mg): 0 n (%)
Adverse events: anxiety ([8]; part 1, tablet 200 mg): 0 n (%)
Adverse events: any event ([8]; part 1, tablet 200 mg): 1 (6) n (%)
Adverse events: diarrhea (drug related) ([8]; part 1, tablet 200 mg): 0 n (%)
Adverse events: dysmenorrhea ([8]; part 1, tablet 200 mg): 0 n (%)
Adverse events: eye irritation ([8]; part 1, tablet 200 mg): 1 (6%) n (%) and 1 (6) n (%)
Adverse events: rash maculopapular (drug related, led to withdrawal) ([8]; part 1, tablet 200 mg): 0 n (%)
inhibition across various HIV-1 subtypes [9]: broad‐spectrum potent inhibition
inhibition of organic anion-transporting polypeptide 1B3 [10]: inhibitor
